Hits are enriched below; roughly 12% of the tested compounds scored in any of these assays.
Wee1 stabilizer – human Wee1 degradation inhibition, primary screen. AID 1321. 220,000 tested, 1.2% active. reporter increase, % at 5 µM. HeLa Luc-Wee1K328M stability, luciferase luminescence; 100% = proteasome inhibitor MG132 effect. P30291;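 active = activation above the mean of all tested compounds plus 3 SD, set per screening run, cut at about 8.8% in these data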;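 also: cells exposed to compound for 20 h before luminescence read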
PKD1 inh – blocks activity of human protein kinase D1; PKD1 kinase fluorescence polarization assay; inhibition, % (concentration not given with the values); Q15139; 200,000 tested, 0.056% active; AID 797
Arbovirus inh – arbovirus infection inhibition; arbovirus infection cell-based antiviral screen; 200,000 tested, 0.37% active; inhibition, % at 10 µM; AID 1251; in the data active = inhibition above about 30%
Rad51 HR inh – blocks human Rad51 in homologous recombination. 200,000 tested, 0.085% active. hRad51 DNA strand exchange, fluorescence dequenching. inhibition, % at 10 µM. AID 1385;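 active = inhibition above 40% at the single screening dose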
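System: hRad51 filaments on single-stranded DNA; reagent: Fluorescein- and BHQ1-tagged 47-mer duplex; compound dosing: one concentration, 10 µM final; timing: filaments 15 min 37 °C, then compound 30 min; measured by: fluorescein emission 520 nm, excitation 485 nm; benchmarks: per-plate controls and blanks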
Lmaj promast – Leishmania major promastigote growth inhibition; Leishmania major promastigotes, resazurin fluorescence viability; inhibition, % at 10 µM; 200,000 tested, 9% active; AID 1063;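 also: promastigotes grown with compound for 44 hours at 28 °C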
CHOP inh – blocks CHOP induction under ER stress | CHO-K1 CHOP-promoter luciferase, tunicamycin-induced, 15-18 h | inhibition, % at 10 µM | 220,000 tested, 3.8% active | AID 2732;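 active = compounds that reduced the stress-induced luciferase reporter signal by more than about 70% of percent inhibition, limit read from the data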
Large screens that a line does not name were inactive. Rule as the data show it, unless noted: active = inhibition above about 50%; inactive = the rest.

CN1CCC2(CC1)N=C(c1ccc(F)cc1)C(=S)N2C(=O)c1ccc(C(C)(C)C)cc1	CHOP inh 81
Cc1ccc(C)c(NS(=O)(=O)c2cc(C(=O)N3CCc4ccccc4C3)ccc2Cl)c1	Lmaj promast 98
CCOC(=O)Cc1n[nH]c(=O)c2ccccc12	none (no result: Rad51 HR inh)
COc1ccc(NC(=S)NNC(=O)CNc2ccc(Cl)cc2)cc1	none
COc1ccccc1NS(=O)(=O)c1cccc(-n2c(O)c(C=Nc3ccccc3C(=O)O)c3ccccc3c2=O)c1	none (no result: PKD1 inh, Arbovirus inh, Lmaj promast)
Cc1ccc(Nc2c(F)c(F)c(F)c(F)c2C(=O)O)cc1	Wee1 stabilizer 13
O=C(CN1CCN(c2ncccn2)CC1)N1CCCc2c1c(=O)oc1ccc(O)cc21	none
C=C(C)C(=O)Nc1cccc(C2=NOC3(C2)C[C@H](C(N)=O)N(C(=O)COc2ccc(Cl)cc2)C3)c1 (stereo partly drawn)	none (no result: Wee1 stabilizer, PKD1 inh, Arbovirus inh, Lmaj promast)
CC(=O)Nc1ccc(OCC(O)CN2CCN(Cc3ccccc3)CC2)cc1 (stereo not drawn)	none
CCOC(=O)c1ccc(NC(=O)CN(C)S(=O)(=O)c2ccc(Br)s2)cc1	CHOP inh 77 (no result: Rad51 HR inh)
COc1cccc(CSc2ccc(S(=O)(=O)N3CCOCC3)cc2C(=O)NCC2CCCO2)c1OC (stereo not drawn)	none (no result: Rad51 HR inh)
CCOc1cc(C2C3=C(CC(C)(C)CC3=O)Nc3n[nH]c(C)c32)ccc1O (stereo not drawn)	none
O=C(CN1CCCC1)N1c2ccccc2Sc2ccc(C(F)(F)F)cc21	none
CCn1c(SCC(=O)Nc2nc(C)c(C)s2)nc2cccnc21	Lmaj promast 92 (no result: Rad51 HR inh)
O=[N+]([O-])c1cc(S(=O)(=O)Nc2ccccc2)ccc1N1CCN(c2ccccc2)CC1	Lmaj promast 88
Cc1ccc(NCc2ccccc2)cc1	none
O=C(Nc1nc2ccc(Cl)cc2s1)c1ccc(Br)o1	CHOP inh 74
O=C(Nc1nc2cc(Cl)ccc2s1)C1CCCN(S(=O)(=O)c2cccc3cccnc23)C1 (stereo not drawn)	CHOP inh 75
Cc1cc(C(=O)c2ccc(Cl)cc2)c(NC(=O)CCl)s1	none
O=C(Nc1ccc2c(c1)OCO2)C1CCN(C(=O)CSc2ncnc3ccccc23)CC1	Lmaj promast 79 (no result: Arbovirus inh, CHOP inh)
COc1ccc(-c2ccnc3nc(N4CCN(c5ccccc5)CC4)nn23)cc1	CHOP inh 71.5
Cc1nc2cc(-c3ccccc3)sc2c(=O)n1N	CHOP inh 74
O=S(=O)(c1ccccc1Cl)N1CCCC1c1nc(-c2ccccc2Cl)no1 (stereo not drawn)	Lmaj promast 89
CC(C)(C)NC(=O)Cn1nnc(-c2ccccc2NC(=O)c2ccco2)n1	none
Cc1cc(C)n2nc(C(=O)NNC(=O)c3ccccc3)nc2n1	none
CC1C(c2ccccc2)N(C)CCC12NC(=O)NC2=O (stereo not drawn)	none
CCN1CCN(c2cc(C)c3cc(NC(=S)N4CCN(c5ccccc5F)CC4)ccc3n2)CC1	Lmaj promast 99
CN(C)CCCN(Cc1ccccc1)C(=S)Nc1ccc(SC(F)F)cc1	Lmaj promast 100
COCCNC(=O)CNC(=S)N(Cc1ccccc1)Cc1cccnc1	none
CN(C)S(=O)(=O)c1cccc(C(=O)Nc2ccccc2[N+](=O)[O-])c1	none
Cc1cccc(C)c1-n1cccc1/C=C1/C(=N)N2C(=NC1=O)SN=C2S(C)(=O)=O	Arbovirus inh 59
CC1(C)C(C=C(Cl)Cl)C1C(=O)N(Cc1cccc(Cl)c1)C1CCS(=O)(=O)C1 (stereo not drawn)	Lmaj promast 90.6
COCCNC(=O)c1cc(S(=O)(=O)N2CCOCC2)ccc1SCc1cccc(OC)c1OC	none (no result: Rad51 HR inh)
CCOC(=O)c1sc(NC(=O)CSc2ccccn2)c(C#N)c1C	CHOP inh 79
O=C(Nc1ccon1)c1ccc(N2CCCCC2)c([N+](=O)[O-])c1	none (no result: Rad51 HR inh)
CCCCCCCCN1[C@@H](CC(=O)O)c2ccc(C(F)(F)F)cc2S1(=O)=O	none (no result: Wee1 stabilizer, PKD1 inh, Arbovirus inh, Lmaj promast, CHOP inh)
CSc1ccc(CN2CCC(C(=O)NCc3ccc(C)cc3)CC2)cc1	Lmaj promast 92
CCc1nc(SCC(=O)Nc2cccc(C(F)(F)F)c2)c2c(=O)n(C)c(=O)n(C)c2n1	none
COc1ccc(NC(=S)N2CCNC(=O)C2CC(=O)Nc2cccc(Cl)c2C)cc1 (stereo not drawn)	Lmaj promast 52
OCCNCCNCc1ccccc1OCc1ccccc1	none
COCc1ccc(CN2CCc3c([nH]c4ccccc34)C2CC(C)C)o1 (stereo not drawn)	none (no result: Rad51 HR inh)
COc1ccc(CNC(=O)c2ccc(=O)oc2)cc1OC	Wee1 stabilizer 9.4
CCS(=O)(=O)c1ccc2oc(Nc3cccc(OC)c3)nc2c1	none
Cc1cc(C)c([N+](=O)[O-])cc1NC(=O)CCSc1ccccc1Cl	Lmaj promast 55
CC(CCN(C)C)OC(=O)c1ccc(C(C)c2ccccc2)o1 (stereo not drawn)	Lmaj promast 99.5
C=CCOc1cccc(C2C(C(=O)c3ccco3)=C(O)C(=O)N2CCN(CC)CC)c1 (stereo not drawn)	none
Cc1ccc(C(=O)CNc2cccc(Cl)c2)cc1	none (no result: Rad51 HR inh)
CSc1ccccc1C(=O)NC1CCCC1	Wee1 stabilizer 8.9

Screening data from PubChem.
